Assay results taken from the EternaBench riboswitch data.

Tested on: MS2 coat protein
Assay: apparent Kd, MS2 coat protein; higher = weaker binding; RNA-MaP array; FMN 200 µM where present
How it was run: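 The titrant was SNAP-549-labelled MS2 coat protein, run from 0.7 or 1.5 nM in doubling steps to 3 µM. It was applied to designs transcribed by stalled E. coli RNA polymerase on Illumina sequencing-chip clusters, without ligand first and then with constant ligand, in 100 mM Tris-HCl pH 7.5, 80 mM KCl, 4 mM MgCl2, BSA, DTT, yeast tRNA and Tween-20. The apparent Kd is the median of filtered per-cluster binding-curve fits, with green signal normalised to red-channel RNA signal and control-cluster median Fmax.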

[1] = designed as: OFF switch for flavin mononucleotide, no ligand
[2] = ligand present: flavin mononucleotide, designed as: OFF switch for flavin mononucleotide
[3] = designed as: ON switch for flavin mononucleotide, no ligand
[4] = ligand present: flavin mononucleotide, designed as: ON switch for flavin mononucleotide

Row | Sequence | apparent Kd [1] [nM] | apparent Kd [2] [nM] | apparent Kd [3] [nM] | apparent Kd [4] [nM]
1 | CUAUGUUAGCAGGAUAUGCCAUUAUUCCUUUACGCAGAAGGGCUUACAUGAGGAUCACCCAUGUUACAUUUCAU | 14.1 | 29.8 |  | 
2 | GCACUGGAUGUAGGAUAUCAGGACGAUAAGUCCUGAGAAGGACAUGAGGAUCACCCAUGUGAAUAAACCAGUGCAAAUAAUAUA | 12.5 | 32.3 |  | 
3 | GGGAGACAUGAGGAUCACCCAUGUGAAAACGUGCGAGGAUAUGUAUGGAAACCAUACUGUACAGAAGGCGUUUGUC |  |  | 50.2 | 47.7
4 | UUAUACGUUGAGGAUAUGUCAGUUAGUAUAUUUACAGAAGGCGAUACAUGAGGAUCACCCAUGUUUAUGGGCAU | 213 | 149 |  | 
5 | GUCAGCUCGUGAGGAUAUACGACACUGCUUCGGCAGUGUAUUAAGAUCACAUGAGGAUCACCCAUGUAGAAGGCACGAGCUGAU | 8.64 | 145 |  | 
6 | CGAUAUAUGAAGGGCGAACGCGCACAUGAGGAUCACCCAUGUAGAAGGCGAUCCGCAACGCGGAUCGAGGAUAUAUAGUAUACG | 32.7 | 34 |  | 
7 | AUCCAGGUAACAUGAGGAUCACCCAUGUUCCUUCGCUCUGGCAAGGAUAUGAAGGGAUUGUCCCAUCAGAAGGUGCAUGGGUGC |  |  | 23 | 19.9
8 | CGAAGUCCGUAGAAGGGUGACAUGAGGAUCACCCAUGUGCGAGCCGAGGGAGUCAGCGGCUCGCCACAGGAUAUACGGAUCACG |  |  | 17.1 | 61.8
9 | AGGUGACAUGAGGAUCACCCAUGUAAGGAUAUACGGUUAGUGGAGAGUUGGAAGAGAGGUAGAAGGUACGGAGC | 288 | 137 |  | 
10 | UUAAAUCAUGUAGGAUAUGCAUGGCGAAGCUACGCAGAAGGACAUGAGGAUCACCCAUGUGCUAGCGUCUGGAUACAGAUGCAA | 48.5 | 258 |  | 
11 | AGUAGAUCAGGAUAUACGUGAAAGGUCAAAGUGUCCAAUAUACAUGAGGAUCACCCAUGUAGAAGGGAUCUACA | 24.8 | 111 |  | 
12 | UUACUAUAACAGAAGGCUAAAUAAUAUAUAAAUGGAGGAUAUGUUACAUGAGGAUCACCCAUGUUUCACCCACAUGAGGAUCAC | 13.7 | 42 |  | 
13 | UUGAGGUCAGGAUAUGCAUGGCGGGACUUGCGUCGUGGCGUGGAGAAGGGACAUGAGGAUCACCCAUGUGGAGA | 83.5 | 81.6 |  | 
14 | GGUCGGCGAGGAUAUACAUGAGGAUCACCCAUGUGAUAGAUUGCACGCGUACGUGUAUGUAGAAGGCGCUGACG | 21.8 | 200 |  | 
15 | UUGGACGUCGUAGGAUAUGUAGGAUAUUCCUACAUGAGGAUCACCCAUGUUGACAUGGAAGAAGGACAGAAGGACUAUGUCCAU |  |  | 195 | 8.53
16 | GGGUACAUCGGAGGAUAUUAUGUAAAUACAUGAGGAUCACCCAUGUCGAUGGAGACAUCGGAGAUUGAGAAGGCCGAUGUACCG |  |  | 119 | 8.94
17 | GUCUGAUUGUAGAAGGUACUUAAUACUCAUGUAACAUGAGGAUCACCCAUGUAUCAUCAAUAUUGUAAGGAUAUACAAAUCUCA |  |  | 150 | 28.4
18 | AGAAAUUAGUGAGGAUAUGCAUAAAUUGUAGCUGCAGAAGGCACGGACCACAAGACAUGAGGAUCACCCAUGUGGUAUUUAGAU | 29.9 | 34.9 |  | 
19 | GGCUACGUUUCGUAGCAGCUAGGUGAGGAUAUUCAAUUUUUCACAUGAGGAUCACCCAUGUAUGUGAAGAAGGCGCCUAGAAAC |  |  | 11.2 | 5.14
20 | UUGGACGUCGUAGGAUAUGUAGGUUAUUCCUACAUGAGGAUCACCCAUGUUGACAUGGAAGAAGGACAGAAGGACGAUGUCCAU |  |  | 184 | 4.18
21 | CAUCCGGCAGGAUAUACAUGAGGAUCACCCAUGUCAGAAAGCAAAUUGUGCGACUCAGGUAGAAGGGUUGGACU | 28.9 | 34.2 |  | 
22 | UGGUGAAUUGAGAAGGGAACAGAUGUAGCUCCACAUGAGGAUCACCCAUGUUCAGGAUAUCAGUGCCCGACCUUGAGCGGUCGC | 7.92 | 11.8 |  | 
23 | GUUCUUCCUGUAAGGAUAUCCAUGUGUCAGUUUAUGGAGAAGGUACAUGAGGAUCACCCAUGUCACCCGCGUUA | 18.4 | 51.2 |  | 
